Structures are written as SMILES.

Experiment [1] concerns the target 5-hydroxytryptamine receptor 2A (Sus scrofa, UniProt P50129). In words: Ability to displace [3H]-Ketanserin radioligand from porcine 5-hydroxytryptamine 2A receptor.
The target of experiment [2] is D(1A) dopamine receptor (Bos taurus, UniProt Q95136). The experiment in a line: Ability to displace [3H]SCH-23,390 radioligand from bovine Dopamine receptor D1.
Experiment [3] has as its target D(3) dopamine receptor (Homo sapiens, UniProt P35462). In words: Ability to displace [3H]spiperone radioligand from cloned human Dopamine receptor D3 in CHO cells. The class given is cell-based. The method, boiled down:
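Human D3 receptor stably expressed in CHO cells, membranes labelled with [3H]spiperone in a competition format.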

For experiment [4], the target named is T1, D(2) dopamine receptor (Homo sapiens, UniProt P14416). The experiment in a line: Ability to displace [3H]spiperone radioligand from cloned human Dopamine receptor D2 in CHO cells. The class given is cell-based.
T1 sequence (P14416 whole entry): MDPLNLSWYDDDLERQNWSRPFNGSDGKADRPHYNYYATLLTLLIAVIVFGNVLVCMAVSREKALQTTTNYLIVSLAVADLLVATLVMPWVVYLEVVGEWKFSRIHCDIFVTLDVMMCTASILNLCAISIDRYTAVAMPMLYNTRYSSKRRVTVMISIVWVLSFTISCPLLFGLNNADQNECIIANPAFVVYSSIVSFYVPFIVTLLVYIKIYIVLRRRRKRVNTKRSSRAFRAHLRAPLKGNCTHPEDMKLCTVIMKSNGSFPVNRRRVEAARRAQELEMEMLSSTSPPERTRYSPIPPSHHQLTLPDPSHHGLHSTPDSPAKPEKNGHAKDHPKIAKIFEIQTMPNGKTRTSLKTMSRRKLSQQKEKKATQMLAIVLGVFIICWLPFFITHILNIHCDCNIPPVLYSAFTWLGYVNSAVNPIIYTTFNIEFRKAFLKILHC
Experiment [5] addresses T2, D(4) dopamine receptor (Homo sapiens, UniProt P21917).
T2 sequence (P21917 whole entry): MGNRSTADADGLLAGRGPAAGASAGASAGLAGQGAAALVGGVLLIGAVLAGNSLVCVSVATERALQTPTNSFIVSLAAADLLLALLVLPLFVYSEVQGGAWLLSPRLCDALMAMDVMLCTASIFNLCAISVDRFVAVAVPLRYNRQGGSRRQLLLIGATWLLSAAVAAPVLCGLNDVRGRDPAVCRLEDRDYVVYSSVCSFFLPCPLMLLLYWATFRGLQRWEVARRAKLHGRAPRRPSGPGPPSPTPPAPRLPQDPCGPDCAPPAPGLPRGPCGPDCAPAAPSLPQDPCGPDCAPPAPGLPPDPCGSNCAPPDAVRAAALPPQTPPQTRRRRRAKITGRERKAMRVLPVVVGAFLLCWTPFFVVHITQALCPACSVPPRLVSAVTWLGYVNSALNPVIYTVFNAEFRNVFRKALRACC
In words: Effective concentration of compound required against human Dopamine D4.2 receptor. Type of experiment: functional.

Experiment [6] addresses T1, D(2) dopamine receptor. In words: Ability to displace […] radioligand from cloned human Dopamine receptor D2 in CHO cells. Type of experiment: cell-based.
Experiment [7] concerns the target T2, D(4) dopamine receptor. In words: Ability to displace [3H]spiperone radioligand from cloned human Dopamine receptor D4 in CHO cells. The class given is cell-based.
The target of experiment [8] is T3, D(4) dopamine receptor (Homo sapiens) (UniProt P21917).
T3 sequence (whole entry): T2 sequence (P21917 whole entry)

Chain of 5-hydroxytryptamine receptor 2A (P50129 whole entry): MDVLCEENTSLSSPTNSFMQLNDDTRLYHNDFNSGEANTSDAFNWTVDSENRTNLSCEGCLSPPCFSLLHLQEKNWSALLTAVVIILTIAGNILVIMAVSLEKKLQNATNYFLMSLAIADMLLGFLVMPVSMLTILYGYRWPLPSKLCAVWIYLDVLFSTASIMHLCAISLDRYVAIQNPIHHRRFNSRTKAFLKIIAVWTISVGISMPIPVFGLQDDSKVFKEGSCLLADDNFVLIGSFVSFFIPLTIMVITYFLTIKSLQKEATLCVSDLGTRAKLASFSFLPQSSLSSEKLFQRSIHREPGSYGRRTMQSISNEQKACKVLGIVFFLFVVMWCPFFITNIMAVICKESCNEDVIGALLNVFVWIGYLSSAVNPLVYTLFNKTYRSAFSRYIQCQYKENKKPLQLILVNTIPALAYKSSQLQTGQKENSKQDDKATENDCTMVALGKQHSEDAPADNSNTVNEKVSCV
Chain of D(3) dopamine receptor (P35462 whole entry): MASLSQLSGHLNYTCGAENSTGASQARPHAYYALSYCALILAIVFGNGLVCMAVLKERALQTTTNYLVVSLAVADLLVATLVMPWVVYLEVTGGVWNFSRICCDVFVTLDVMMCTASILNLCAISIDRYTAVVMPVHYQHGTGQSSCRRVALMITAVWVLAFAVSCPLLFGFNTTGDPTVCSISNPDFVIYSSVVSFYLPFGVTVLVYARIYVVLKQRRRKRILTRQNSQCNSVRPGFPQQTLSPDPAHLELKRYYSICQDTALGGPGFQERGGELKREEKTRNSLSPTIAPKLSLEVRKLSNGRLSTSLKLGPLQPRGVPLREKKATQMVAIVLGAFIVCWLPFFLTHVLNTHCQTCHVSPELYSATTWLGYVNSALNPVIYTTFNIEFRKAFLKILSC
Chain of D(1A) dopamine receptor (Q95136 whole entry): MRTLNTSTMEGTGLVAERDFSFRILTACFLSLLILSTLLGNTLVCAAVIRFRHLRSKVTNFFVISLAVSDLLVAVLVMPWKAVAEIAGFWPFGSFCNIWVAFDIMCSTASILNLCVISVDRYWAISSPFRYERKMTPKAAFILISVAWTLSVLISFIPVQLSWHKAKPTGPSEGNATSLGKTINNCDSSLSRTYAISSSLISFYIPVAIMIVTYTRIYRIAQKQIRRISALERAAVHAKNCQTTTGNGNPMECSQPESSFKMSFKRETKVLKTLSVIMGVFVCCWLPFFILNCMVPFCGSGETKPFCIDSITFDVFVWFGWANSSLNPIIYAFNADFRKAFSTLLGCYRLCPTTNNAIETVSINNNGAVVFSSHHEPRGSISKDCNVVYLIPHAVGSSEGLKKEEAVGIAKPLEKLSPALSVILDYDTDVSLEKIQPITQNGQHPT

Regarding `c1ccc(-c2c[nH]c(CN3CCN(c4ccccc4)CC3)c2)cc1`, the Ki (commonly a measure of affinity in units of concentration, obtained from inhibition or displacement) in experiment [1] stood at 1300 nM; in experiment [2], 2100 nM; in experiment [3], 540 nM; in experiment [4], 170 nM; in experiment [6], 230 nM; in experiment [7] it was 12 nM. Moreover, the midpoint of the response in experiment [5], the EC50, lay at 6.8 nM.

As for `N#Cc1cc(CN2CCN(c3ccccc3)CC2)c[nH]1`, the Ki in experiment [1] is 450 nM; in experiment [2], 1200 nM; in experiment [3], 720 nM; in experiment [4], 3400 nM; in experiment [6], 2400 nM; in experiment [7], 18 nM. A half-maximal effect in experiment [8] (EC50) was put at 7.8 nM.

For the molecule `N#Cc1c[nH]c(CN2CCN(c3ccccc3)CC2)c1`, the Ki in experiment [1] came to 610 nM; in experiment [2], 4600 nM; in experiment [3], 1800 nM; in experiment [4], 8000 nM; in experiment [6], 3700 nM; in experiment [7], 21 nM. Further, a half-maximal effect in experiment [5] (EC50) was put at 5.6 nM.

Take `c1ccc(N2CCN(Cc3ccc[nH]3)CC2)cc1`: the Ki in experiment [2] came out at 5400 nM; in experiment [3] it was 570 nM; in experiment [4] it was 3000 nM; in experiment [6] it was 3100 nM; in experiment [7], 100 nM.

On to `C#Cc1c[nH]c(CN2CCN(c3ccccc3)CC2)c1`, for which the Ki was 380 nM in experiment [1]; 2000 nM in experiment [2]; 850 nM in experiment [3]; 580 nM in experiment [4]; 770 nM in experiment [6]; 5.9 nM in experiment [7]. Moreover, in experiment [5], the EC50 (commonly the concentration needed to bring the measured effect to its halfway point) came to 1.9 nM.

On to `C(#Cc1c[nH]c(CN2CCN(c3ccccc3)CC2)c1)c1ccccc1`, for which the Ki in experiment [2] was 2700 nM; in experiment [3] it was 670 nM; in experiment [4] it was 550 nM; in experiment [6], 760 nM; in experiment [7], 83 nM.

(Values after ChEMBL document CHEMBL1135184, “2,4-Disubstituted pyrroles: synthesis, traceless linking and pharmacological investigations leading to the dopamine D4 receptor partial agonist FAUC 356” (Bioorg Med Chem Lett, 2002).)
